In brackets after ≈: the same amount, converted by molar mass.
Columns and labels:
[1] = test system: Mycobacterium tuberculosis; assay: Antimycobacterial activity against Mycobacterium tuberculosis H37Rv ATCC 27294 after 7 days by MABA method; format: functional; conditions: H37Rv ATCC 27294, 168 h
How it was run: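 Inoculum from fresh LJ culture resuspended in 7H9-S (7H9 broth, 0.1% casitone, 0.5% glycerol, OADC), adjusted to McFarland No. 1 and diluted 1:20. Drug stocks diluted in 7H9-S to four-fold the highest final concentration. Plates sealed and incubated at 37 °C in normal atmosphere for 7 days, then alamar blue added.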

[2] = Cytotoxicity against HEK293T cells assessed as inhibition of cell growth at 50 ug/mL after 72 hrs by MTT assay; format: cell-based, HEK-293T; conditions: human, read-out: GI
How it was run: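 HEK-293T cells exposed to each compound at one concentration (50) for 72 h. Viability was read from cellular conversion of MTT to formazan using a non-radioactive cell proliferation kit, and the result is given as percentage inhibition of cells.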

Cn1cc(-c2ccc3nc(C(=O)NCc4ccc(F)cc4)cn3c2)cn1 showed an MIC [1] of 25 µg/mL (≈ 71.6 µM) and an inhibition at 72 h, 50 ug/mL [2] of 36.1%.

Compound Nc1ncccc1-c1ccc2nc(C(=O)NCc3ccc(F)cc3)cn2c1 has an MIC [1] of 25 µg/mL (≈ 69.2 µM) and an inhibition at 72 h, 50 ug/mL [2] of 40.8%.

With O=C(NCc1ccc(F)cc1)c1cn2cc(-c3cccc4ncccc34)ccc2n1 the MIC [1] was 25 µg/mL (≈ 63.1 µM) and the inhibition at 72 h, 50 ug/mL [2] was 28.1%.

In the case of O=C(O)CCc1ccc(-c2ccc3nc(C(=O)NCc4ccc(F)cc4)cn3c2)cc1, the MIC [1] is reported as > 50 µg/mL.

With Cn1cc(-c2ccc3nc(C(=O)NCc4ccco4)cn3c2)cn1 the MIC [1] was > 50 µg/mL.

Nc1ncccc1-c1ccc2nc(C(=O)NCc3ccco3)cn2c1 gave an MIC [1] of 25 µg/mL (≈ 75 µM) and an inhibition at 72 h, 50 ug/mL [2] of 26.1%.

In the case of O=C(NCc1ccco1)c1cn2cc(-c3cccc4ncccc34)ccc2n1, the MIC [1] is reported as 25 µg/mL (≈ 67.9 µM) and the inhibition at 72 h, 50 ug/mL [2] is reported as 24.8%.

Compound O=C(NCc1ccco1)c1cn2cc(-c3cnn(CCN4CCOCC4)c3)ccc2n1 has an MIC [1] of 12.5 µg/mL (≈ 29.7 µM) and an inhibition at 72 h, 50 ug/mL [2] of 34.1%.

CN1CCN(C(=O)c2ccc(-c3ccc4nc(C(=O)NCc5ccco5)cn4c3)cc2)CC1 gave an MIC [1] of 25 µg/mL (≈ 56.4 µM) and an inhibition at 72 h, 50 ug/mL [2] of 30.1%.

O=C(NCc1ccncc1)c1cn2cc(-c3ccc(Cl)cc3)ccc2n1 showed an MIC [1] of 6.25 µg/mL (≈ 17.2 µM) and an inhibition at 72 h, 50 ug/mL [2] of 26.1%.

With COc1ccccc1-c1ccc2nc(C(=O)NCc3ccncc3)cn2c1 the MIC [1] was 12.5 µg/mL (≈ 34.9 µM) and the inhibition at 72 h, 50 ug/mL [2] was 31.6%.

For Cn1cc(-c2ccc3nc(C(=O)NCc4ccc5c(c4)OCO5)cn3c2)cn1, the MIC [1] was 6.25 µg/mL (≈ 16.6 µM) and the inhibition at 72 h, 50 ug/mL [2] was 25.6%.

With O=C(NC1CC1)c1cn2cc(-c3cnn(CCN4CCOCC4)c3)ccc2n1 the MIC [1] was 25 µg/mL (≈ 65.7 µM) and the inhibition at 72 h, 50 ug/mL [2] was 29.1%.

Work on O=C(NCc1ccc(C(F)(F)F)cc1)c1cn2cc(-c3cccc4ncccc34)ccc2n1 yielded an MIC [1] of 25 µg/mL (≈ 56 µM) and an inhibition at 72 h, 50 ug/mL [2] of 37.8%.

O=C(NCc1ccc(C(F)(F)F)cc1)c1cn2cc(-c3cnn(CCN4CCOCC4)c3)ccc2n1 showed an MIC [1] of 12.5 µg/mL (≈ 25.1 µM) and an inhibition at 72 h, 50 ug/mL [2] of 22.2%.

In the case of O=C(NC1CCOCC1)c1cn2cc(-c3cnn(CCN4CCOCC4)c3)ccc2n1, the MIC [1] is reported as 6.25 µg/mL (≈ 14.7 µM) and the inhibition at 72 h, 50 ug/mL [2] is reported as 30.1%.

NNC(=O)c1ccncc1 [ISONIAZID] gave an MIC [1] of 0.36 µg/mL (≈ 2.63 µM).

For CO[C@H]1/C=C/O[C@@]2(C)Oc3c(C)c(O)c4c(O)c(c(/C=N/N5CCN(C)CC5)c(O)c4c3C2=O)NC(=O)/C(C)=C\C=C\[C@H](C)[C@H](O)[C@@H](C)[C@@H](O)[C@@H](C)[C@H](OC(C)=O)[C@@H]1C [RIFAMPIN], the MIC [1] was 0.02 µg/mL (≈ 0.0243 µM).

Compound CCc1nc2ccc(Cl)cn2c1C(=O)NCc1ccc(N2CCC(c3ccc(OC(F)(F)F)cc3)CC2)cc1 [TELACEBEC] has an MIC50 [1] of 2.7 nM (≈ 1.5 ng/mL).

From ChEMBL document CHEMBL3351487, “Synthesis, molecular docking and anti-mycobacterial evaluation of new imidazo[1,2-a]pyridine-2-carboxamide derivatives” (Eur J Med Chem, 2015)
